ChEMBL document CHEMBL5055621, “Synthesis and Characterization of the Novel Rodent-Active and CNS-Penetrant P2X7 Receptor Antagonist Lu AF27139” (J Med Chem, 2021)

Columns and labels:
P2X purinoceptor 7 = target: T1, P2X purinoceptor 7 (Rattus norvegicus, UniProt Q64663); assay: Displacement of [3H]-A-804598 from rat P2X7 receptor expressed in HEK293 cell membrane by in vitro binding assay; format: cell membranes
T1 sequence (Q64663 whole entry): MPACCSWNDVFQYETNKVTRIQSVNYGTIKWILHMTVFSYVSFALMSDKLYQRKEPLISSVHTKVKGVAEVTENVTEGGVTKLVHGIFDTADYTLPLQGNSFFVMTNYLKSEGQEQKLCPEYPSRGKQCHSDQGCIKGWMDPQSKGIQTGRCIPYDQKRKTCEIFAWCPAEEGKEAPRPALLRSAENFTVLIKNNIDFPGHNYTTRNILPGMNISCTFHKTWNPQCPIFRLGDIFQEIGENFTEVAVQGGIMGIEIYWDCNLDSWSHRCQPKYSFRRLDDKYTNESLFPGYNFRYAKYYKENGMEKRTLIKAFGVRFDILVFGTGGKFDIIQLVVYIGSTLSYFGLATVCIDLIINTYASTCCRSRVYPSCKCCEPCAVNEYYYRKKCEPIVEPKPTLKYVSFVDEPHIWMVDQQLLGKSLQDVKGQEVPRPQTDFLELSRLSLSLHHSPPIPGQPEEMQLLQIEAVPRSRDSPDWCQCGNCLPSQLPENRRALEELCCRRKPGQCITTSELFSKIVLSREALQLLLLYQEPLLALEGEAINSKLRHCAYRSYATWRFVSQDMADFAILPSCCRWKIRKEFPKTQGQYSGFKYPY

[1] = Efflux ratio of permeability across basolateral to apical side over apical to basolateral side in MDCK2-MDR1 cells; format: ADME, cell-based, Canis lupus familiaris; settings: dog, MDCK-MDR1
How it was run: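 MDR1-MDCK monolayers; permeability measured in both A-to-B and B-to-A directions, in triplicate. Efflux ratio taken as B:A over A:B permeation.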

[2] = Inhibition of BzATP-induced current in rat primary microglia cells measured after repeated BzATP treatment at -60 mV at 10 nM by whole cell patch clamp assay relative to control; format: functional
How it was run: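 Rat primary microglia were whole-cell patch-clamped at −60 mV (external pH 7.4 with 1.8 mM CaCl2; CsCl/EGTA internal pH 7.2). Currents came from 10 s applications of 300 μM BzATP, applied repeatedly. Compound was applied by gravity via capillary for 60 s, and inhibition was taken relative to the control response.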

[3] = Inhibition of BzATP-induced IL-1beta in rat primary microglia cells primed with LPS measured after repeated BzATP treatment by microplate reader; format: functional, tissue-based
How it was run: (§1)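 Cortical microglia from rat (P3 pups) or mouse were plated 1 day before assay and primed with 3 EU/mL LPS for 3.5 h. Compound was added for 30 min, then BzATP (1 mM) for 30 min at 37 °C. IL-1β was measured by MesoScale assay, normalised to BCA protein, and given as mean ± SD.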

[4] = Inhibition of BzATP-induced IL-1beta in mouse primary microglia cells primed with LPS measured after repeated BzATP treatment by microplate reader; format: functional, tissue-based; how it was run: as §1
[5] = target: Adenosine receptor A2a (Homo sapiens) (UniProt P29274); assay: Displacement of [3H]-CGS 21680 from human recombinant adenosine A2A receptor at 10 uM after 120 mins by scintillation counting analysis relative to control
Cytochrome P450 3A4 [6] = target: T2, Cytochrome P450 3A4 (Homo sapiens, UniProt P08684); assay: Inhibition of CYP3A4 (unknown origin) upto 25 uM; format: ADME
Cytochrome P450 3A4 [7] = target: T2, Cytochrome P450 3A4; assay: Time dependent inhibition of CYP3A4 (unknown origin) upto 25 uM; format: ADME
Cytochrome P450 2C9 [8] = target: T3, Cytochrome P450 2C9 (Homo sapiens, UniProt P11712); assay: Inhibition of CYP2C9 (unknown origin) upto 25 uM; format: ADME
Cytochrome P450 2C9 [9] = target: T3, Cytochrome P450 2C9; assay: Time dependent inhibition of CYP2C9 (unknown origin) upto 25 uM; format: ADME
Cytochrome P450 2D6 = Cytochrome P450 2D6 (Homo sapiens, UniProt P10635); assay: Time dependent inhibition of CYP2D6 (unknown origin) upto 25 uM; format: ADME
Cytochrome P450 2C8 [10] = target: T4, Cytochrome P450 2C8 (Homo sapiens, UniProt P10632); assay: Inhibition of CYP2C8 (unknown origin) upto 25 uM; format: ADME
T4 sequence (P10632 whole entry): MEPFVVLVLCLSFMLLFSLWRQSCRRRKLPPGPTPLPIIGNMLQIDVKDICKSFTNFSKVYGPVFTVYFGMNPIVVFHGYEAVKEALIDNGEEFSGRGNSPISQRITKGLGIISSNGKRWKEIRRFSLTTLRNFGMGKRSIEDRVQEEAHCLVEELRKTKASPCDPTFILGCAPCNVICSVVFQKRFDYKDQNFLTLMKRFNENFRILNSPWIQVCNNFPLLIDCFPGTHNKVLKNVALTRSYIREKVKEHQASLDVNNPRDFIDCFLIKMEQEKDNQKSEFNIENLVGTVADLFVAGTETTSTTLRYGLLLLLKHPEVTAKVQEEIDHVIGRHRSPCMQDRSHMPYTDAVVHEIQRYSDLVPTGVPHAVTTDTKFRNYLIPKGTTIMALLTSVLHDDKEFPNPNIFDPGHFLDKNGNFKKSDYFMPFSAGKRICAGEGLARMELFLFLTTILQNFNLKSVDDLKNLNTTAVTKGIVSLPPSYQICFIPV

Cytochrome P450 2C8 [11] = target: T4, Cytochrome P450 2C8; assay: Time dependent inhibition of CYP2C8 (unknown origin) upto 25 uM; format: ADME
[12] = Cmax in rat at 2 mg/kg, po; format: ADME, organism-based; parameters: dose 2 mg/kg, route po; settings: in vivo
How it was run: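 Rats received 1 mg/kg iv or 2 mg/kg po. The plasma concentration–time profile was analysed by a noncompartmental model to give half-life, Cmax, Tmax and absolute oral bioavailability.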

[13] = Free plasma concentration in rat at 10 mg/kg, po after 2 hrs by ex vivo equilibrium dialysis; format: ADME, organism-based
How it was run: (§2)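 Male Sprague–Dawley rats were dosed orally at 1–100 mg/kg, and total plasma concentration was measured at 1 and 2 h. This was multiplied by fraction unbound from ex vivo equilibrium dialysis; mean ± SEM, n = 3 animals.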

[14] = Free plasma concentration in rat at 100 mg/kg, po after 2 hrs by ex vivo equilibrium dialysis; format: ADME, organism-based; how it was run: as §2
[15] = target: Sodium channel protein type 5 subunit alpha (Homo sapiens, UniProt Q14524); assay: Inhibition of human Nav1.5 at 10 uM
How it was run: (§3)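 Human Nav1.5, Cav1.2 and KCNQ1/minK channels were tested at 10 μM.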

[16] = target: Voltage-dependent L-type calcium channel subunit alpha-1C (Homo sapiens, UniProt Q13936); assay: Inhibition of human Cav1.2 at 10 uM; how it was run: as §3
[17] = Tmax in male rat at 150 mg/kg, po after 7 days; format: ADME, organism-based; settings: in vivo, time 7 day
in vitro = settings: rat, liver microsomes
[18] = Cmax in female mouse at 100 mg/kg, po administered as single dose; settings: in vivo
[19] = Apparent permeability across apical to basolateral side in MDCK-MDR1 cells by LC-MS/MS analysis; settings: dog

T2 sequence (P08684 whole entry): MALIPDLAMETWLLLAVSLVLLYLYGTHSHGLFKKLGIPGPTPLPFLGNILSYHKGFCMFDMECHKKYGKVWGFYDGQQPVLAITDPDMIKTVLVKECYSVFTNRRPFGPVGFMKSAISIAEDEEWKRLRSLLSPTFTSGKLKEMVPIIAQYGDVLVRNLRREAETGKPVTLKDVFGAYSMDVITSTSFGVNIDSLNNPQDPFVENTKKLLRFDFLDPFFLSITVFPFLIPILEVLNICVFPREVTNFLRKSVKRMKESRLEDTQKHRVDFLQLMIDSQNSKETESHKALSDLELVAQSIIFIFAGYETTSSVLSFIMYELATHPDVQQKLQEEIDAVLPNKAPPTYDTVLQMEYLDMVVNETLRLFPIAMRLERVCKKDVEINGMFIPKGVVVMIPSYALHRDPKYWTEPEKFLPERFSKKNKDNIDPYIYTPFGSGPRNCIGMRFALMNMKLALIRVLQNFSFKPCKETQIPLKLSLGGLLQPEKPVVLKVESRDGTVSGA
T3 sequence (P11712 whole entry): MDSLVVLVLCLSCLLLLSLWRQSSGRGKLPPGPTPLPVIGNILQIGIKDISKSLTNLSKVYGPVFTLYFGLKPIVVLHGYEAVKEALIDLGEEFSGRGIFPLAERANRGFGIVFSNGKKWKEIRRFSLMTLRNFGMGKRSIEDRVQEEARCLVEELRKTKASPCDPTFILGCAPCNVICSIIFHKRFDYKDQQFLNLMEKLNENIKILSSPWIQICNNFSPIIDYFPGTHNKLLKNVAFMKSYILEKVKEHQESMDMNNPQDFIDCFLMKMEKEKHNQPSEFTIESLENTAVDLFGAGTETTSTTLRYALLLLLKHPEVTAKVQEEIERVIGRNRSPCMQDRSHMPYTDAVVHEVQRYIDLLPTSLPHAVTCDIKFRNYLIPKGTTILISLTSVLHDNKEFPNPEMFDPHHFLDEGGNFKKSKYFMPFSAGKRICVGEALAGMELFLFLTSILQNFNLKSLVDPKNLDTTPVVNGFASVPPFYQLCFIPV
Sequence of Voltage-dependent L-type calcium channel subunit alpha-1C (Q13936 whole entry): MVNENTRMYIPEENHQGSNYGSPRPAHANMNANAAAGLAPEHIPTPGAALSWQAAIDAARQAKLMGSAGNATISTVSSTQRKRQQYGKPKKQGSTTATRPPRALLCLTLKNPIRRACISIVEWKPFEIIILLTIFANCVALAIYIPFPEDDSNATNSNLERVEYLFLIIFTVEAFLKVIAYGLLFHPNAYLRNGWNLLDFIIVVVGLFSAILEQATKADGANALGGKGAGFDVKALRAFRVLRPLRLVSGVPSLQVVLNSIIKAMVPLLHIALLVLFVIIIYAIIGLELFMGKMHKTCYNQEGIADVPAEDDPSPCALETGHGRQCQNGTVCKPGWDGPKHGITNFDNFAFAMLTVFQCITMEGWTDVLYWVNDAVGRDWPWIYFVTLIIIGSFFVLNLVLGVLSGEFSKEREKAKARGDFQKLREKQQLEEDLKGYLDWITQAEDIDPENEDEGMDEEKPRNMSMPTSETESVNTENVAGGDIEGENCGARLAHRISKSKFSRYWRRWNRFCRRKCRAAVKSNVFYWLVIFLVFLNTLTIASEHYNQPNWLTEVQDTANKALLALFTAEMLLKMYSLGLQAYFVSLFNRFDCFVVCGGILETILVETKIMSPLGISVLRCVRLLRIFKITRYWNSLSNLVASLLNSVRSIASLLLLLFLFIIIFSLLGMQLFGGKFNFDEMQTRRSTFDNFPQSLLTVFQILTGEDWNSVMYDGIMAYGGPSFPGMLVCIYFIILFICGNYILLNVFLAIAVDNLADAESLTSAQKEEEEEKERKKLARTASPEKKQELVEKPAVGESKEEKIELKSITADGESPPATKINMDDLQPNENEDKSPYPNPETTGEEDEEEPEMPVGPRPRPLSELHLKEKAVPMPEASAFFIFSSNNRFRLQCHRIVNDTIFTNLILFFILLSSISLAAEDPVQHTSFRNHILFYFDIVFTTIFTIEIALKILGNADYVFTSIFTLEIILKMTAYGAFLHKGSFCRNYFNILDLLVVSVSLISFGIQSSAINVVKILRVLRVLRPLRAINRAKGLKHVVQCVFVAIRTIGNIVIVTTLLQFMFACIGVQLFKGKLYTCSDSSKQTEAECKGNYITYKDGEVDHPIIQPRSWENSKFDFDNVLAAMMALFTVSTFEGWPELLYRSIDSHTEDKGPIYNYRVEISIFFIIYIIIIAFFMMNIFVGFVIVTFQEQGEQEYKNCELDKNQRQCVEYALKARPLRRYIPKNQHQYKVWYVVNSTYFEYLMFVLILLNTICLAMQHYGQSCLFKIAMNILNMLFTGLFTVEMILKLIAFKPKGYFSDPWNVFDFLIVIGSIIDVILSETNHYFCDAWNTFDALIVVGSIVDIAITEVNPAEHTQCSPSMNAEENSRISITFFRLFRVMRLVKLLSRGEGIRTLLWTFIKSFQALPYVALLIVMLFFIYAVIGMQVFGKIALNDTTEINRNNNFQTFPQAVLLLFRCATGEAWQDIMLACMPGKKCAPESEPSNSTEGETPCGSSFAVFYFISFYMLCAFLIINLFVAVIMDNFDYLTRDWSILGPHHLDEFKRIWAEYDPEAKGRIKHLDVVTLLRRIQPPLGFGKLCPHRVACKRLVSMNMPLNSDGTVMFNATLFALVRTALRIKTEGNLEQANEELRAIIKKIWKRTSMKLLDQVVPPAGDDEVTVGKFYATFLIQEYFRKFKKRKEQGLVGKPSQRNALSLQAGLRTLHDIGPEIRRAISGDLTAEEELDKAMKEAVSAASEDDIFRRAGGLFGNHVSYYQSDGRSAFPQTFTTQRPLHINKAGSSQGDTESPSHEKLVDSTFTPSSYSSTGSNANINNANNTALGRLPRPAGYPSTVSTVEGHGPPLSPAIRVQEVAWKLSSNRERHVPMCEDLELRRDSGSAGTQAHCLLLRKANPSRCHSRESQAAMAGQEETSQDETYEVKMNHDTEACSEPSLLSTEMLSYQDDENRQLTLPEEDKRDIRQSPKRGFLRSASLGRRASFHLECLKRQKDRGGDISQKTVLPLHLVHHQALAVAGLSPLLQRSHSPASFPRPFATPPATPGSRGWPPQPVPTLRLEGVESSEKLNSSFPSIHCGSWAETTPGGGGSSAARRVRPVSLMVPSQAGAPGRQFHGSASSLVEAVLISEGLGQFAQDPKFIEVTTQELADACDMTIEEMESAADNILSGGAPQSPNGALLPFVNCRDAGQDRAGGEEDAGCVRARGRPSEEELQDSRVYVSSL
Sequence of Cytochrome P450 2D6 (P10635 whole entry): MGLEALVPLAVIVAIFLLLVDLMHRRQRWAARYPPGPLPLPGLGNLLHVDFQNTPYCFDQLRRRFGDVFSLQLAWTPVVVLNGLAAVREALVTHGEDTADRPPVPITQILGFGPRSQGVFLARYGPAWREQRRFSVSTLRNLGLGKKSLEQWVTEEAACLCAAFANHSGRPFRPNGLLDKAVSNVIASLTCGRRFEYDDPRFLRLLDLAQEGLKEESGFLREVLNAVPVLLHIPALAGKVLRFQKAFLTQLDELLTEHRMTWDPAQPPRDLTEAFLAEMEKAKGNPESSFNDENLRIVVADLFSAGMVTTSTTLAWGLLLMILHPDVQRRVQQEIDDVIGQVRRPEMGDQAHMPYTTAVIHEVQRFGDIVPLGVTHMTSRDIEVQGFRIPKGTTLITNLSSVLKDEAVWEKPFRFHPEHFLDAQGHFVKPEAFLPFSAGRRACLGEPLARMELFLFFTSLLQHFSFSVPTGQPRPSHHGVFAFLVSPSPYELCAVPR
Sequence of Adenosine receptor A2a (Homo sapiens) (P29274 whole entry): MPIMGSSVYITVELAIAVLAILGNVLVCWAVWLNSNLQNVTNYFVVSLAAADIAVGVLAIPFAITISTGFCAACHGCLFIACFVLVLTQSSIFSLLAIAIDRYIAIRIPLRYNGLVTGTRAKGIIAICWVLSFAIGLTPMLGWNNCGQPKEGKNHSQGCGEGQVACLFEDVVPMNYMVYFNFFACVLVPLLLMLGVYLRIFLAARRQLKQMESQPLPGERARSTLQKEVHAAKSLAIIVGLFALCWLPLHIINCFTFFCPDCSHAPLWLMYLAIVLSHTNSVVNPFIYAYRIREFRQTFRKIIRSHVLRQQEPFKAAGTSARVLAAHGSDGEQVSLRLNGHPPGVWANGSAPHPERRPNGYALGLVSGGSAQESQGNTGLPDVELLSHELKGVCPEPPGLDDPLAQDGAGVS

- Ki (P2X purinoceptor 7): 13 nM
- efflux ratio [1]: 0.81
- IC50 [3]: 38 nM
- IC50 [4]: 26 nM
- inhibition [5]: 34%
- inhibition (INH) (Cytochrome P450 3A4 [6]): Not Active
- TDI (Cytochrome P450 3A4 [7]): Not Active
- inhibition (INH) (Cytochrome P450 2C9 [8]): Not Active
- TDI (Cytochrome P450 2C9 [9]): Not Active
- TDI (Cytochrome P450 2D6): Not Active
- inhibition (INH) (Cytochrome P450 2C8 [10]): Not Active
- TDI (Cytochrome P450 2C8 [11]): Not Active
- Cmax [12]: 2700 nM
- Cp(f) [13]: 164 nM
- Cp(f) [14]: 497 nM
- Tmax [17]: 4 h
- CLint scaled at 1 h, 1 µM (in vitro): 85 mL/min/kg
- Cmax [18]: 140000 nM
- Papp A:B [19]: 15 ×10⁻⁶ cm/s
SMILES: O=C(NC[C@H](c1ccc(Cl)cc1)N1CCOCC1)c1sc(-c2ncccn2)nc1C(F)(F)F
- inhibition at 0.01 µM [2]: 31%
- inhibition (INH) [15]: Not Active
- inhibition (INH) [16]: Not Active
